≈ marks a conversion by molar mass, not a printed value. Calls of active or inactive are those of the source. The rule behind the calls is not given here.
Assays:
Cannabinoid receptor 1 [1] = molecular target: T1, Cannabinoid receptor 1 (Homo sapiens, UniProt P21554); assay: Agonist activity at human CB1 receptor up to 30 uM; type: functional
Method in brief: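 Human CB1 receptor agonist assay, tested at concentrations up to 30 µM (method per cited reference). Potency reported as pEC50. Efficacy is expressed as a percentage of the efficacy of the full agonist HU210. Values are the mean of at least two determinations.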

Cannabinoid receptor 2 [2] = molecular target: T2, Cannabinoid receptor 2 (Homo sapiens, UniProt P34972); assay: Agonist activity at human CB2 receptor; type: functional
Method in brief: (§1)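 Agonist pEC50 and efficacy at human receptor. Efficacy is expressed as a percentage relative to HU210 efficacy. Values are the mean of at least two determinations.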

Cannabinoid receptor 2 [3] = molecular target: T2, Cannabinoid receptor 2; assay: Agonist activity at human CB2 receptor relative to HU210; type: functional; method in brief: as §1
Cannabinoid receptor 1 [4] = molecular target: T1, Cannabinoid receptor 1; assay: Agonist activity at human CB1 receptor; type: functional; method in brief: as §1
Cannabinoid receptor 1 [5] = molecular target: T1, Cannabinoid receptor 1; assay: Agonist activity at human CB1 receptor relative to HU210; type: functional; method in brief: as §1
[6] = Aqueous solubility of the compound; type: physicochemical
[7] = Half life in rat at 1 mg/kg, iv; type: ADME, organism-based; design: dose 1 mg/kg, route intravenous; conditions: in vivo
Method in brief: (§2)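 Rats given an intravenous infusion at a target dose of 1 mg free base/kg for pharmacokinetic parameters.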

[8] = Drug level in rat blood at 1 mg/kg, po after 1 hr; type: ADME, organism-based; design: dose 1 mg/kg, route oral
Method in brief: (§3)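 Rat blood and brain tissue samples taken from FCA weight-bearing study animals 1 h after a 1 mg/kg oral dose. Compound concentrations measured in each; brain:blood ratio derived from the two concentrations.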

Rattus norvegicus = assay: Toxicity in rat assessed as induction of hypothermia up to 300 mg/kg po; type: organism-based; design: dose 300 mg/kg, route oral; conditions: in vivo
[9] = Blood clearance in rat at 1 mg/kg, iv; type: ADME, organism-based; design: dose 1 mg/kg, route intravenous; method in brief: as §2
[10] = Cmax in rat at 3 mg/kg, po; type: ADME, organism-based; design: dose 3 mg/kg, route oral; conditions: in vivo
Method in brief: (§4)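 Rats given a single oral dose by gastric gavage, formulated in 1% (w/v) aqueous methylcellulose, at a target dose of 3 mg/kg free base, for pharmacokinetic parameters.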

[11] = Ratio of drug level in brain to blood in rat at 1 mg/kg, po; type: ADME, organism-based; design: dose 1 mg/kg, route oral; method in brief: as §3
[12] = Drug level in rat brain at 1 mg/kg, po after 1 hr; type: ADME, organism-based; design: dose 1 mg/kg, route oral; conditions: read-out: Drug uptake; method in brief: as §3
[13] = Cmax in rat brain at 6.6 uM; type: ADME, organism-based; design: dose 6.6 uM
[14] = Oral bioavailability in rat at 3 mg/kg; type: ADME, organism-based; conditions: in vivo; method in brief: as §4
[15] = Tmax in rat at 3 mg/kg, po; type: ADME, organism-based; design: dose 3 mg/kg, route oral; conditions: in vivo; method in brief: as §4
[16] = Volume of distribution at steady state in rat at 1 mg/kg, iv; type: ADME, organism-based; design: dose 1 mg/kg, route intravenous; conditions: in vivo, read-out: Vdss; method in brief: as §2

T1 sequence (P21554 whole entry): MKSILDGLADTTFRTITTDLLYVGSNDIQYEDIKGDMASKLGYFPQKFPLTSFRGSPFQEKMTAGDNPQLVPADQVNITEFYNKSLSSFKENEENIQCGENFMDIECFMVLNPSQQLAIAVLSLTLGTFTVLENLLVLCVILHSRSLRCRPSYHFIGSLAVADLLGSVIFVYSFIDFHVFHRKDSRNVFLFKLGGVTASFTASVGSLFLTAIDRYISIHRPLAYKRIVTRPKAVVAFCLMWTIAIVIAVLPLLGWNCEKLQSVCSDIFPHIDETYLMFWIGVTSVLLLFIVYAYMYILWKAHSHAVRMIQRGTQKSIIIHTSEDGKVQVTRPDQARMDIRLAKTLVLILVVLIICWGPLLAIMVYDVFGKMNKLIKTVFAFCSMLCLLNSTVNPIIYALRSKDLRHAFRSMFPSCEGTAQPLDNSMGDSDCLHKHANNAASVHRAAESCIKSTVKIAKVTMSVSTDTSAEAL
T2 sequence (P34972 whole entry): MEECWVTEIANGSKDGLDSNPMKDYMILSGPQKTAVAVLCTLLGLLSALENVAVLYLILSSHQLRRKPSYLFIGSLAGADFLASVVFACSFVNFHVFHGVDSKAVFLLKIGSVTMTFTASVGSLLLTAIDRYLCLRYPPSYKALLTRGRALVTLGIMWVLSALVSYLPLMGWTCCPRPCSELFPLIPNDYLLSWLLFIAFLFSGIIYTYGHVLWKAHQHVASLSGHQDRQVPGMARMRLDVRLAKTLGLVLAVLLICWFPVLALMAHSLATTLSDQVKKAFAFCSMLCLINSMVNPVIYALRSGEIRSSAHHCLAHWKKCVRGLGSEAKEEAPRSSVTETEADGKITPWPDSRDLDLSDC

SMILES	EC50 (Cannabinoid receptor 2 [2]) [nM]	Efficacy (Cannabinoid receptor 2 [3]) [%]	EC50 (Cannabinoid receptor 1 [4]) [nM]	also measured
Clc1cccc(-c2cnc(N3CCOCC3)nn2)c1Cl	100	78		Activity (Cannabinoid receptor 1 [1]): inactive
COc1ccc(-c2ccc(N3CCOCC3)nn2)c(Cl)c1	> 31600		> 31600	
C[C@@H]1CC[C@H](C)N1c1ccc(-c2cccc(Cl)c2Cl)nn1	1.26	83	2510	Efficacy (Cannabinoid receptor 1 [5]): 57%
Cc1cccc(-c2ccc(N3CCOCC3)nn2)c1C	2000	71	> 31600	
c1ccc(COc2ccccc2-c2ccc(N3CCOCC3)nn2)cc1	631	45	3980	Efficacy (Cannabinoid receptor 1 [5]): 11%
Cc1ccc(-c2ccc(N3CCOCC3)nn2)c(Cl)c1	> 31600		> 31600	
C[C@@H]1CC[C@H](C)N1c1ccc(-c2cccc3cccnc23)nn1	79.4	82	> 31600	
Clc1cccc(-c2ccc(N3CCOCC3)cc2)c1Cl	39.8	86		Activity (Cannabinoid receptor 1 [1]): inactive
FC(F)(F)c1cccc(-c2ccc(N3CCOCC3)nn2)c1	1000	15	> 31600	
c1ccc(COc2cccc(-c3ccc(N4CCOCC4)nn3)c2)cc1	> 31600		> 31600	
Clc1cccc(-c2ccc(NC3CCOCC3)nn2)c1Cl	> 31600		> 31600	
Clc1cccc(-c2ccc(NC3CCCCC3)nn2)c1Cl	200	69	> 31600	
Clc1ccccc1-c1ccc(N2CCOCC2)nn1	1580	77	> 31600	
C[C@@H]1C=C[C@H](C)N1c1ccc(-c2cccc(Cl)c2Cl)nn1	0.631	93	6310	Efficacy (Cannabinoid receptor 1 [5]): 21%
Clc1cccc(-c2ccc(N3CCOCC3)nn2)c1Cl	79.4	76	> 31600	Activity (Cannabinoid receptor 1 [1]): inactive; solubility [6]: 6 µg/mL (≈ 19.3 µM)
FC1(F)CCN(c2ccc(-c3cccc(Cl)c3Cl)nn2)CC1	15.8	83	> 31600	
C[C@@H]1CC[C@H](C)N1c1ccc(-c2c[nH]c3ccccc23)nn1	251	61	> 31600	
Clc1cccc(-c2ncc(N3CCOCC3)cn2)c1Cl	50.1	92		Activity (Cannabinoid receptor 1 [1]): inactive; solubility [6]: < 1 µg/mL

SMILES	EC50 (Cannabinoid receptor 2 [2]) [nM]	Efficacy (Cannabinoid receptor 2 [3]) [%]	EC50 (Cannabinoid receptor 1 [4]) [nM]	also measured
C[C@@H]1CC[C@H](C)N1c1ccc(-c2cccc3cnccc23)nn1	39.8	93	20000	Efficacy (Cannabinoid receptor 1 [5]): 52%
Clc1cccc(-c2cnc(N3CCOCC3)nc2)c1Cl	200	67		Activity (Cannabinoid receptor 1 [1]): inactive
FC(F)(F)c1cccc(-c2ccc(N3CCOCC3)nn2)c1C(F)(F)F	158	75	> 31600	
COc1ccccc1-c1ccc(N2CCOCC2)nn1	12600	37	> 31600	
O=S1(=O)CCN(c2ccc(-c3cccc(Cl)c3Cl)nn2)CC1	631	89	> 31600	
FC(F)(F)c1ccccc1-c1ccc(N2CCOCC2)nn1	1260	78	> 31600	
FC(F)(F)Oc1ccccc1-c1ccc(N2CCOCC2)nn1	1260	55	> 31600	
Clc1ccc(-c2ccc(N3CCOCC3)nn2)c(Cl)c1	> 31600		> 31600	
Clc1cccc(-c2ccc(N3CCCC3)nn2)c1Cl	25.1	56	> 31600	
C[C@@H]1CC[C@H](C)N1c1ccc(-c2cccc3ncccc23)nn1	200	75	> 31600	
Clc1cccc(-c2ccc(N3CCCCC3)nn2)c1Cl	6.31	86	> 31600	
Clc1cccc(-c2ccc(N3CCOCC3)nc2)c1Cl				Activity (Cannabinoid receptor 1 [1]): inactive
Clc1ccc(Cl)c(-c2ccc(N3CCOCC3)nn2)c1	398	39	> 31600	
Clc1cc(Cl)c(Cl)c(-c2ccc(N3CCOCC3)nn2)c1	50.1	78	> 31600	
C[C@@H]1CC[C@H](C)N1c1ccc(-c2cncc3ccccc23)nn1	10	85	7940	half-life [7]: 18 min; concentration at 1 h [8]: 300 nM; Activity (Rattus norvegicus): Toxic; clearance [9]: 57 mL/min/kg; Cmax [10]: 340 nM; Kp [11]: 1; concentration at 1 h [12]: 500 nM; Cmax at 6.6 µM [13]: 11000 nM; bioavailability [14]: 26%; Tmax [15]: 54 min; Efficacy (Cannabinoid receptor 1 [5]): 71%; Vd [16]: 1.7 L/kg
Cc1ccccc1-c1ccc(N2CCOCC2)nn1	7940	38	> 31600	
Clc1cccc(-c2cnc(N3CCOCC3)cn2)c1Cl	39.8	89		Activity (Cannabinoid receptor 1 [1]): inactive; solubility [6]: 1 µg/mL (≈ 3.22 µM)
C[C@@H]1CC[C@H](C)N1c1ccc(-c2cc3ccccc3o2)nn1	158	70	> 31600	

From ChEMBL document CHEMBL1153230, “Synthesis and evaluation of 3-amino-6-aryl-pyridazines as selective CB(2) agonists for the treatment of inflammatory pain” (Bioorg Med Chem Lett, 2010)
